Results of several laboratories.
Each line is one published result; the experiments were not run side by side. pEC50, pIC50: −log10 of the molar value.

With `Brc1ccc(/C=N/N=C/c2ccc(Br)cc2)cc1` the pIC50 was < 2.52 (DPPH scavenging).
The pIC50 of `CCN(CC)c1ccc(/C=N/c2ccc(Br)cc2)c(O)c1` is reported as 4.36 (DPPH scavenging).
`CC(=O)c1nn(-c2ccccc2Cl)/c(=N/N=C(\C)c2ccc(NC(=O)c3ccccc3)cc2)s1` has a viability of 6.6% (MCF7; cell growth or viability, MTT; 0.625 µM).
The viability of `CC(=NNC(=S)Nc1ccccc1)c1ccc(Nc2nnc(-c3ccc(Cl)cc3)c3ccccc23)cc1` is reported as 27.5% (MCF7; cell growth or viability, MTT; 1.25 µM, 24 h).
`Cc1cccc(/C=N/N=C/c2cccc(C)c2)c1` has a pIC50 of 3.15 (DPPH scavenging).
`CCN(CC)c1ccc(/C=N/c2ccc(F)cc2)c(O)c1` has a pIC50 of 4.52 (DPPH scavenging).
The cell death of `CC(=NNC(=O)c1ccccc1)c1ccc(Nc2nnc(-c3ccc(Cl)cc3)c3ccccc23)cc1` is reported as 86.3% (MCF7; cell growth or viability, MTT; 2.5 µM).
`C=CC(=O)NC1CCN(c2ncc3ncnc(Nc4ccc(Oc5ccc6c(c5)ncn6C)c(C)c4)c3n2)CC1` gave a pEC50 of 5.96 (NCI-H2126; cell growth or viability).
The viability of `CCOC(=O)c1nn(-c2cccc(Cl)c2)/c(=N/N=C(\C)c2ccc(NC(=O)c3ccc(Cl)cc3)cc2)s1` is reported as 3.71% (MCF7; cell growth or viability, MTT; 10 µM).
For `Brc1cccc(/C=N/N=C/c2cccc(Br)c2)c1`, the pIC50 was 2.62 (DPPH scavenging).
`O=C(Nc1ccccc1)Nc1ccc(Oc2nnc(-c3ccc(Cl)cc3)c3ccccc23)cc1` has a cell death of 96.1% (MCF7; cell growth or viability, MTT; 1.25 µM).
`COc1cc(/C=N/N=C/c2cc(OC)c(OC)c(OC)c2)cc(OC)c1OC` has a pIC50 of 2.62 (DPPH scavenging).
`CC(=NNC(=O)c1cccnc1)c1ccc(Nc2nnc(-c3ccc(Cl)cc3)c3ccccc23)cc1` gave a cell death of 50.6% (MCF7; cell growth or viability, MTT; 0.625 µM).
With `CCOC(=O)c1nn(-c2cccc(Cl)c2)/c(=N/N=C(\C)c2ccc(NC(=O)c3ccccc3)cc2)s1` the viability was 59.2% (MCF7; cell growth or viability, MTT; 0.156 µM).
